Each structure is given as a SMILES string.

The values that follow come from ChEMBL document CHEMBL1806446, “Synthesis and evaluation of hermitamides A and B as human voltage-gated sodium channel blockers” (Bioorg Med Chem, 2011).

The species named for one experiment is Rattus norvegicus. Kind of experiment: Displacement of [3H]batrachotoxin from neurotoxin site 2 of voltage-gated sodium channel in rat forebrain tissue at 10 uM after 60 mins. Put shortly:
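Rat forebrain membranes (10 mg tissue/well) incubated with [3H]-BTX (30–60 Ci/mmol) in 50 mM HEPES pH 7.4 with 130 mM choline chloride, 37 °C, 60 min; test at 10 μM. Stopped by rapid vacuum filtration onto glass fiber filters; bound radioactivity counted against control and expressed as percent displacement. Aconitine (1 μM) positive control.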
In general terms: Loss of bound radioactivity is the signal in a displacement assay; it reports binding, not function.

Experiment [1] deals with Sodium channel protein type 2 subunit alpha (Homo sapiens) (UniProt Q99250). As to the kind of experiment: Inhibition of human voltage-gated sodium channel 1.2 expressed in human HEK293 cells at 10 uM by […]. It is filed as cell-based. An outline of the steps: (§1)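 HEK293 cells stably expressing hNav1.2, grown in DMEM/F12 with 10% FBS and G418 at 37 °C. Whole-cell patch clamp at 20–22 °C with ≥75% series resistance compensation. Currents evoked by a 25 ms step from –60 to +10 mV every 15 s. Compound was diluted from DMSO stock into perfusion, ≤0.1% DMSO final, applied after a 3 min control until steady state. Reported as percent block, mean ± SEM.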
Sequence of Sodium channel protein type 2 subunit alpha (Homo sapiens) (Q99250 whole entry, looked up, the tested form may be a part): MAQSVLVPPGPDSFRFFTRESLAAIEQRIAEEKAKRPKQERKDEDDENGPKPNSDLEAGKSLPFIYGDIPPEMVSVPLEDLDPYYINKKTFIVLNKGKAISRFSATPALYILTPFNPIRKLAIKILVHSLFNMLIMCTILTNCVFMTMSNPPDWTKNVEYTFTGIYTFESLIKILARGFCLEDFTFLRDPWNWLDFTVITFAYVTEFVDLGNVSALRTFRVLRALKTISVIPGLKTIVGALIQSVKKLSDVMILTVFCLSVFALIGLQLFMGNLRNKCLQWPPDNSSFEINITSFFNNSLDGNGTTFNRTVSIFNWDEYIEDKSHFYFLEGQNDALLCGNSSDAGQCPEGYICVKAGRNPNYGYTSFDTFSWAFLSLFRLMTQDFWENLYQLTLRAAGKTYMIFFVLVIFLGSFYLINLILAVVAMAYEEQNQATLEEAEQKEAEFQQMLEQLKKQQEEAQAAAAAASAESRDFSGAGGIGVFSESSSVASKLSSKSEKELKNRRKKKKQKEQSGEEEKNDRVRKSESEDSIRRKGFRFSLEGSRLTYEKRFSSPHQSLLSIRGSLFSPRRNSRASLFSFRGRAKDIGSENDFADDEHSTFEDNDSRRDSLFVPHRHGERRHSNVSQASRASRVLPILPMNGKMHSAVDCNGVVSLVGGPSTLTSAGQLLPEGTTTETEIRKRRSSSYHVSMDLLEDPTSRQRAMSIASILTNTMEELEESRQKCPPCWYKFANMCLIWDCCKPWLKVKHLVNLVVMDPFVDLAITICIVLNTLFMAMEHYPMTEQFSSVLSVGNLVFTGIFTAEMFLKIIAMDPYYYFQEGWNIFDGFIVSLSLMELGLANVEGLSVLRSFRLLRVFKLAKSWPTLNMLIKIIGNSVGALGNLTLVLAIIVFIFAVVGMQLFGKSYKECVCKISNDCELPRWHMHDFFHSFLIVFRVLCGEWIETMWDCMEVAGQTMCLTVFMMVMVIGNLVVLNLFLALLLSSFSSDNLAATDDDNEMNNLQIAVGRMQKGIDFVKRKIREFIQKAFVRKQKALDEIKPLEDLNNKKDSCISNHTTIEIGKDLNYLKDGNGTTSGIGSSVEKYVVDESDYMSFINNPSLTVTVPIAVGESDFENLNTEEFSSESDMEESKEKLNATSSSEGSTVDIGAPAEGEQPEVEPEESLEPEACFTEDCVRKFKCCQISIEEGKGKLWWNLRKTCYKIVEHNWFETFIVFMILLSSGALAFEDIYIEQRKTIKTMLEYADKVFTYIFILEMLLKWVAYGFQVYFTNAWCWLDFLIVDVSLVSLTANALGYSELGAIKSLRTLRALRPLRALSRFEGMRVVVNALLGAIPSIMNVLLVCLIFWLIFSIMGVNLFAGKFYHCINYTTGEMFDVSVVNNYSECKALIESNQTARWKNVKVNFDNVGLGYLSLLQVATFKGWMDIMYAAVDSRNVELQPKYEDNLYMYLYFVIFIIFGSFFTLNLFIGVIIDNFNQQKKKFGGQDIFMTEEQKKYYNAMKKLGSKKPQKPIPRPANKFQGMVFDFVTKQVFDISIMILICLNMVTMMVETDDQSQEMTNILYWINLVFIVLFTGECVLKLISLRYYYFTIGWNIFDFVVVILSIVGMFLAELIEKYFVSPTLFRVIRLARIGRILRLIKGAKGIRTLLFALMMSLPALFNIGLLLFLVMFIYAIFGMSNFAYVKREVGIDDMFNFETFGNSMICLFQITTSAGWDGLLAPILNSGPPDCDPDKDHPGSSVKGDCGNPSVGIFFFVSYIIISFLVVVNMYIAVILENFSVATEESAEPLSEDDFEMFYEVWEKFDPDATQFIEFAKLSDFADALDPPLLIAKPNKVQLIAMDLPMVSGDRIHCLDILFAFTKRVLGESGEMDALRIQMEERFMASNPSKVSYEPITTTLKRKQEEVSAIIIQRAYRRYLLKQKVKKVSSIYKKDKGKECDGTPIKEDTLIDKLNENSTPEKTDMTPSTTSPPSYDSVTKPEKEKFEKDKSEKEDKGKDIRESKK

Experiment [2] shares this target. Kind of experiment: Inhibition of human voltage-gated sodium channel 1.2 expressed in HEK293 cells at 1 uM by […]. It counts as cell-based. An outline of the steps: as §1
For experiment [3] the target is unchanged. Kind of experiment: Inhibition of human voltage-gated sodium channel 1.2 expressed in HEK293 cells at 100 nM by […]. It counts as cell-based. Put shortly:
as §1

`CCCCCCCC(C/C=C/CCC(=O)O)OC` (racemic): the Activity in the experiment filed under Rattus norvegicus came out at 7.35%.
`CCCCCCCC(C/C=C/CCC(=O)NCCc1c[nH]c2ccccc12)OC` (racemic) had an Activity in the experiment filed under Rattus norvegicus of 36%. Also, the inhibition (in general, the percentage by which the read-out fell short of the control) turned out to be 100% in experiment [1], 88.4% in experiment [2] and 24.3% in experiment [3].
`CCCCCCC[C@@H](C/C=C/CCC(=O)NCCc1ccccc1)OC` returned an Activity in the experiment filed under Rattus norvegicus of 15.9%. The inhibition in experiment [1] amounted to 94.4%; in experiment [2], 74.4%; in experiment [3], 15.5%.
For `CCCCCCC[C@H](C/C=C/CCC(=O)O)OC`, in the experiment filed under Rattus norvegicus, the Activity came to 11.9%.
`CCCCCCCC(C/C=C/CCC(=O)NCCc1ccccc1)OC` (racemic) displayed an Activity in the experiment filed under Rattus norvegicus of 15.7%. Besides, the inhibition in experiment [1] is 90.2%; in experiment [2], 49.7%; in experiment [3] it was less than 10%.
On the same counts, the results for `CCCCCCC[C@@H](C/C=C/CCC(=O)NCCc1c[nH]c2ccccc12)OC` are 29%, 100%, 87.8% and 17.2%.
Turning to `CCCCCCC[C@H](C/C=C/CCC(=O)NCCc1ccccc1)OC`, the Activity in the experiment filed under Rattus norvegicus worked out at 13.8%. Further, the inhibition was 58.7% in experiment [2] and less than 10% in experiment [3].
The compound `CCCCCCC[C@H](C/C=C/CCC(=O)NCCc1c[nH]c2ccccc12)OC` showed an Activity in the experiment listed under Rattus norvegicus of 20.3%. Besides, the inhibition in experiment [2] was found to be 80.7%; in experiment [3], 28.8%.
In the experiment listed under Rattus norvegicus, `O=C1NC(=O)C(c2ccccc2)(c2ccccc2)N1` came in with an Activity of 19.8%. Moreover, the inhibition in experiment [1] is 10%; in experiment [2], less than 10%.
In the case of `CCCCCCC[C@@H](C/C=C/CCC(=O)O)OC`, in the experiment listed under Rattus norvegicus, the Activity turned out to be 7.77%.
